The values that follow come from the EternaBench riboswitch data.

In the data set the test system is MS2 coat protein. Put plainly: apparent Kd, MS2 coat protein; higher = weaker binding; RNA-MaP array; FMN 200 µM where present. The method, boiled down: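 Stalled E. coli RNA polymerase transcribed the designs on Illumina sequencing-chip clusters. SNAP-549-labelled MS2 coat protein was titrated from 0.7 or 1.5 nM, doubling to 3 µM, without and then with constant ligand, in 100 mM Tris-HCl pH 7.5, 80 mM KCl, 4 mM MgCl2, BSA, DTT, yeast tRNA and Tween-20. Per-cluster binding curves were fitted to green signal normalised to red-channel RNA signal and control-cluster median Fmax. The apparent Kd is the median of the filtered fits.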

[1] abbreviates: designed as: OFF switch for flavin mononucleotide, no ligand.
[2] abbreviates: ligand present: flavin mononucleotide, designed as: OFF switch for flavin mononucleotide.
[3] abbreviates: designed as: ON switch for flavin mononucleotide, no ligand.
Where [4] appears, read: ligand present: flavin mononucleotide, designed as: ON switch for flavin mononucleotide.

“AACAGUAGAGGAUAUACAUGAGGAUCACCCAUGUGAGAUUUAAGUGGCGUACCACAAAGUAGAAGGCUACUGGA”: the apparent Kd (commonly the concentration giving half-maximal binding under the conditions of the assay) by setting is: under setting [1], 36.2 nM; under setting [2], 161 nM.

For “AGCUAGUCAGGAUAUACGAACAUGUCAAAAGACGUGAACCCACAUGAGGAUCACCCAUGUAGAAGGGACUAGCA”, the “apparent Kd” value runs as follows: under setting [1], 26 nM; under setting [2], 65.7 nM.

With “UGACUUAUAUAGAAGGGUAUGUGGGAAUUACAUGAGGAUCACCCAUGUUUUAUAGGAUAUGUAUAUAGUUUUUAAUCAAGUUUA”, the “apparent Kd” value by setting is: under setting [1], 46.3 nM; under setting [2], 37.7 nM.

As to “UGGUACUUCGGAGGAUAUCAUGUAGAUACAUGAGGAUCACCCAUGUCGUACGAGAGUACGGAGAUUGAGAAGGCCGAAGUACCU”, the “apparent Kd” value runs as follows: under setting [3], 31.2 nM; under setting [4], 16 nM.

Regarding “GCGGCUAGUGCAGGAUAUCGGCGCGUGUAGCGCCGAGAAGGGCACAUGAGGAUCACCCAUGUGAUCAAUCACUGCUAAGGCCGC”, the “apparent Kd” value under setting [1] was 4.83 nM and the “apparent Kd” value under setting [2] is 4.91 nM.

In the case of “UGCCGUUUAGGAUAUACAUGAGGAUCACCCAUGUGACACACAUAUUUUACAAAACCAUGUAGAAGGAAACGGCA”, the “apparent Kd” value under setting [1] worked out at 104 nM and the “apparent Kd” value under setting [2] came out at 512 nM.

Regarding “GUCAGCUCGUGAGGAUAUACAUGUGCUGGAAACAGCACUAAAGUUUUCACAUGAGGAUCACCCAUGUAGAAGGCACGAGCUGAU”, the “apparent Kd” value under setting [1] came out at 15.8 nM and the “apparent Kd” value under setting [2] was found to be 35.2 nM.

“GGUAAGAUGCAGAAGGUGUUAGCUAGAGCUACGACAUGAGGAUCACCCAUGUACUAGAAACAGUACAAGGAUAUGCAUCUUACA”: the “apparent Kd” value reads like this: under setting [3], 17.1 nM; under setting [4], 6.12 nM.

“UGUCGGAGCAGAGGAUAUACAUGAGGAUCACCCAUGUAAUAAGAUCAAGCCUGGAAACAGGCAAUGUAGAAGGCUGCUCCGACA”: the “apparent Kd” value reads like this: under setting [1], 34 nM; under setting [2], 422 nM.

Take “AUUAUAUAGACAGGAUAUAGAAUAUUAUUUUAACAUGAGGAUCACCCAUGUAACCUUAUGUGUAGCUAGAAGGGUCAUUUAUUA”: the “apparent Kd” value runs as follows: under setting [1], 89.9 nM; under setting [2], 162 nM.

On to “UUAUUUUGUCAAGGAUAUGUAAUAUAGAUUAGAAAACAUGAGGAUCACCCAUGUAUAUGGUGGGAACAGAAGGUGAAUGGUUUA”, for which the “apparent Kd” value by setting is: under setting [1], 196 nM; under setting [2], 161 nM.

Consider “UUACAUACAAAGGUACAUGAGGAUCACCCAUGUUUAUUGGGAAGAAGGGUAACAGUAUUACAUAUAUAGGAUAUUUCACAAAUG”, for which the “apparent Kd” value was 90.6 nM under setting [3] and 69.8 nM under setting [4].

Consider “UCGUAUACACAAGGAUAUCGAUGGCUUGUAGAUCCUACAUGAGGAUCACCCAUGUUUUUAUAUUGUGAGAAGGUGUAGUGUCUU”, for which the “apparent Kd” value is 1170 nM under setting [3] and 1910 nM under setting [4].

Turning to “GUAUCUUAUGAGAAGGCGAUCAUGAAACAUGAUCGAGGAUAUCAUGUAAACAUGAGGAUCACCCAUGUAUGGGUAUUAUGGUAU”, the “apparent Kd” value worked out at 95 nM under setting [3] and 80.2 nM under setting [4].

Consider “UAGGAGCAAGGAUAUACGAGGAUAUGGUAGUUUGUAGAGUGACAUGAGGAUCACCCAUGUAGAAGGUGCGUGUG”, for which the “apparent Kd” value came out at 123 nM under setting [1] and 99.7 nM under setting [2].

With “GCUCUAUGCGAGAAGGCGUGCAACAUGAGGAUCACCCAUGUCAGAGAUAUGAGGAUAUUGCAUAGAGCAAAAGACGGAAACGUC”, the “apparent Kd” value was 6.68 nM under setting [3] and 4.48 nM under setting [4].

With “CCUCGUCACAUUAACAUGAGGAUCACCCAUGUCAAAAGACAUGAGGAUAUGCAUCCUAAUUGGAUGCAGAAGGCAUGGACGAGG”, the “apparent Kd” value runs as follows: under setting [3], 474 nM; under setting [4], 36.5 nM.

As to “CCACUGUCAGGAUAUCGUGCAUAAACGUUUACAUUUAUGUGCGAGAAGGGACAUGAGGAUCACCCAUGUAAACG”, the “apparent Kd” value runs as follows: under setting [1], 314 nM; under setting [2], 515 nM.

“UUAACUCAUGUAGGAUAUGCAUGGCGAAGCUACGCAGAAGGACAUGAGGAUCACCCAUGUUCUAGCUACCGAGUUCGGUGGCAA”: the “apparent Kd” value reads like this: under setting [1], 92 nM; under setting [2], 272 nM.

With “UGUUGUAUUACAGGAUAUCUAUUGUUGUUAUUUAGAGAAGGGUAUUCACAUGAGGAUCACCCAUGUAUAUACGAGGAAGUUGUG”, the “apparent Kd” value by setting is: under setting [3], 56 nM; under setting [4], 56.6 nM.

For “CUAAAUCAUGUAGGAUAUGCAUGGCGAAGCUACGCAGAAGGACAUGAGGAUCACCCAUGUCACUCCGUCUGCGUACAGACGGAG”, the “apparent Kd” value reads like this: under setting [1], 19.7 nM; under setting [2], 92.3 nM.

As to “ACCUUAAAAGUGAGGAUAUCUAGGGCCAAAUGGCCGGAGAAGGCACAUGAGGAUCACCCAUGUAACGCCAUGGA”, the “apparent Kd” value was found to be 13.7 nM under setting [1] and 43.7 nM under setting [2].

Consider “UCAUGGUAGCAGGAUAUGCUUGUUUUUUUUUUUGCAGAAGGGCUUACAUGAGGAUCACCCAUGUGUUAGGUCUA”, for which the “apparent Kd” value came out at 25.2 nM under setting [1] and 30.8 nM under setting [2].

On to “UUUUUAUUUGCAGGAUAUUGUAUUUUAUUACUUCAAGAAGGGCAUUACAUGAGGAUCACCCAUGUCUUCCUAUGGUUAACUAGU”, for which the “apparent Kd” value reads like this: under setting [1], 12.3 nM; under setting [2], 12 nM.

As to “CAGUACUGAGGAUAUACAUGAGGAUCACCCAUGUGUUCCAGCUAGGUAACUAGCAAAAGUAGAAGGCAGUACUG”, the “apparent Kd” value is, setting by setting: under setting [1], 23.6 nM; under setting [2], 321 nM.

Consider “UUUUUUGUUGUGAGGAUAUCGUUGUGGAUGUGGAUCGAGAAGGCACAUGAGGAUCACCCAUGUUUGUUGUGGUU”, for which the “apparent Kd” value reads like this: under setting [1], 102 nM; under setting [2], 158 nM.

Turning to “AAGCCACAUGAGGAUCACCCAUGUAUUUGACAGCGAGGAUAUGGGCCGCCAUGACGAGCACCAGAAGGCGCUGGUA”, the “apparent Kd” value under setting [3] is 20.9 nM and the “apparent Kd” value under setting [4] worked out at 16.3 nM.

As for “GCUUCCCAUGUGAGGAUAUGUAGGGUUAACCCGAGGCAGAAGGCACAUGAGGAUCACCCAUGUUAAAACUUCUA”, the “apparent Kd” value was determined as 29 nM under setting [1] and 60.6 nM under setting [2].

For “GGAUAGGACAGAGGAUAUACGUCCUAGAGAUACUAGCAAAAUUUCCUCACAUGAGGAUCACCCAUGUAGAAGGCUGUCCUAUCG”, the “apparent Kd” value under setting [1] worked out at 12.6 nM and the “apparent Kd” value under setting [2] is 141 nM.

Turning to “UUAUUAUAUGUAGGAUAUGCAUAUUAUUAUUAUGCAGAAGGACAUGAGGAUCACCCAUGUAUAUUAUUAUUAUAUAUUAUAUAU”, the “apparent Kd” value reads like this: under setting [1], 30.1 nM; under setting [2], 53.7 nM.

Regarding “GCUGGUCAAGGAUAUAUAUGACGUGCUUCGGCACGAAGAUCACAUGAGGAUCACCCAUGUAGAAGGUGACCAGC”, the “apparent Kd” value under setting [1] was 96.9 nM and the “apparent Kd” value under setting [2] was found to be 793 nM.

Take “AGCUAUUACGAAGGAUAUUCUGACAUGAGGAUCACCCAUGUCUUCAUGAUUUAUUGUGAUCACAUGAAGAAGGUCGUACUAACA”: the “apparent Kd” value was found to be 198 nM under setting [3] and 48.3 nM under setting [4].

For the sequence “AAAAAACAUGAGGAUCACCCAUGUAAAAAAAACACAGGAUAUCCCUUUUUUAAAAAAAAAGGAGAAGGGUGAAAAA”, the “apparent Kd” value worked out at 41.6 nM under setting [3] and 32.9 nM under setting [4].

Regarding “UGAUAGGACAGAGGAUAUGCGUAUAGUUACCUCUACAUGAGGAUCACCCAUGUAGAAGGCUGUCCUAUCUAAGUCGGAAACGAC”, the “apparent Kd” value under setting [1] came to 5.8 nM and the “apparent Kd” value under setting [2] stood at 5.61 nM.

As for “CGAGCUGCUGUGAGGAUAUGCCUGUGGGUGCGUGGGUAGAAGGCACAUGAGGAUCACCCAUGUCCUGCAGCUCG”, the “apparent Kd” value is, setting by setting: under setting [1], 856 nM; under setting [2], 412 nM.

As for “GACUUGUUAGGAUAUCUUACAUUUGCAUCAUAGUAACCAUUGGAGAAGGGACAUGAGGAUCACCCAUGUUUGGA”, the “apparent Kd” value runs as follows: under setting [1], 31.6 nM; under setting [2], 30.1 nM.

As for “UUAUGAUAGAUAGGAUAUACAUUGGAUUUAAAAGUAGAAGGAUCAAGUGGGAAAUGAACAUGAGGAUCACCCAUGUAAUAGGUU”, the “apparent Kd” value reads like this: under setting [3], 109 nM; under setting [4], 78.6 nM.

As to “UUGGACGUCGUAGGAUAUGUCGGAUAUUCCUACAUGAGGAUCACCCAUGUUGACAUGGAAGAAGGACAGAAGGACGAUGUCCAU”, the “apparent Kd” value was 4.52 nM under setting [3] and 3.87 nM under setting [4].

On to “AGGAAACAUGAGGAUCACCCAUGUGAGGAUAUUUGAAAGAAAAGAAAAGAAAGAAGAAGAAGAAGGCACAAGAA”, for which the “apparent Kd” value worked out at 32.4 nM under setting [1] and 35.5 nM under setting [2].

Turning to “UCCUUAAGUUAGGAUAUCGAUUGCUAUAGCAGAUGAGAAGGAGCCACAUGAGGAUCACCCAUGUCCUCACCUAU”, the “apparent Kd” value worked out at 180 nM under setting [1] and 214 nM under setting [2].

As to “GGGUACAUCGGAGGAUAUCAUGUAAAUACAUGAGGAUCACCCAUGUCGAUGGAGACAUCGGAGAUUGAGAAGGCCGAUGUACCA”, the “apparent Kd” value turned out to be 154 nM under setting [3] and 10.1 nM under setting [4].

With “ACAUGAGGCGCAGGAUAUGCAACAUGAUGAGUAGCAGAAGGGUGACAACAUGAGGAUCACCCAUGUAACAUGAGGAUCACCCAU”, the “apparent Kd” value is, setting by setting: under setting [1], 28.3 nM; under setting [2], 33.3 nM.

As to “GGGAUACACCAGAAGGACAUGAGGAUCACCCAUGUAGGAUAUGGGUACGCCGACAUUGGUCUGCUCUCGGUAGACUUUCCCGAU”, the “apparent Kd” value reads like this: under setting [3], 203 nM; under setting [4], 39.6 nM.

With “AUAUUGUGAGGAUAUGAACUUAGUAUCGAAAGAUACUAAGAUCAGAAGGCACAUGAGGAUCACCCAUGUUUCUC”, the “apparent Kd” value under setting [1] was found to be 77.5 nM and the “apparent Kd” value under setting [2] worked out at 402 nM.

Turning to “GAGAAGAAGUUAGGAUAUUGGAUAGGGACGGAAUAAGAAGGAGCACAUACAUGAGGAUCACCCAUGUUAGAAGAAGAGAUCCUC”, the “apparent Kd” value is 545 nM under setting [1] and 253 nM under setting [2].

Turning to “CACUCAUGUCUAGGAUAUGAGUGACAAGCGCGAAGUUUUUUCGGCGCUAGCUCAGAAGGAGACAUGAGGAUCACCCAUGUAAGG”, the “apparent Kd” value under setting [1] is 69.1 nM and the “apparent Kd” value under setting [2] is 18.2 nM.

As to “UUGGACAGCUAGAGCUGCUAAGUACAUGAGGAUCACCCAUGUCAGGAUAUCCUUCCGCAAUGCGAGGAGAAGGGACAGGGUCCC”, the “apparent Kd” value under setting [1] came out at 75.4 nM and the “apparent Kd” value under setting [2] was found to be 179 nM.

Consider “UAUAAACAUGAGGAUCACCCAUGUAAUAAUAUGGGAGGAUAUCAGAUUUAAUUUAAUUUAUGAGAAGGCCUAAUAU”, for which the “apparent Kd” value is, setting by setting: under setting [3], 627 nM; under setting [4], 43.1 nM.
